B1: tRNA (parent)
chain: GUUCCGUUGGCGUAAUGGUAACGCGUCUCCCUCCUAAGGAGAAGACUGCGGGUUCGAGUCCCGUACGGAACG

Fewer inactive variants are shown than the library holds.

The variants in this series derive from B1. The series is described as follows: yeast fitness relative to wild type (ratio to wild type); higher = fitter; tRNA-Arg(CCU), competitive growth, 37 C, YPD. An outline of the steps: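 Variants of the tRNA-Arg(CCU) gene, chemically synthesised with a 3% per-site mutation rate at 69 sites, were placed at the native genomic locus in Saccharomyces cerevisiae. The pooled strains were competed in YPD at 37°C for 24 hours in six parallel replicates. Gene amplicons from the start population and from each end population were read by 100-nucleotide paired-end sequencing. Darwinian fitness relative to wild type came from changes in genotype frequencies; genotypes needed ≥ 100 starting reads, and estimates < 0.5 were set to 0.5.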
In the case of C11A C46U U53A G63C, the yeast fitness is not above 0.5.

Regarding C11A C30U C31U A36G G39C A45U G52C C60A, the yeast fitness is not above 0.5.

As to C11A A42G A43U C46U G67A A69C, the yeast fitness is not above 0.5.

Regarding C11A C27A, the yeast fitness is 0.654.

As to C11A C27U, the yeast fitness amounted to 0.646.

Take C11A A20C U28C A37U A40C G48A: the yeast fitness is not above 0.5.

For the variant C11A C33G A43C G68A, the yeast fitness stood at 0.61.

On to C11A A21U G58C A70C, for which the yeast fitness is not above 0.5.

For C11A A43U U64C, the yeast fitness was not above 0.5.

Consider C11A A21C G25C C34A A36U G44A, for which the yeast fitness was not above 0.5.

On to C11A C49A C66U, for which the yeast fitness was not above 0.5.

As for C11A C29G G44A G56C C62A G67C, the yeast fitness was not above 0.5.

As to C11A A21G C62G, the yeast fitness is 0.655.

For C11A C30G A45U C60A, the yeast fitness worked out at 0.537.

In the case of C11A C30U C49G, the yeast fitness worked out at 0.579.

Take C11A C55G A69C: the yeast fitness is not above 0.5.

For the variant C11A C34U A42G, the yeast fitness is not above 0.5.

With C11A A21G C34U A37G C62A, the yeast fitness is not above 0.5.

Take C11A A57G A69U: the yeast fitness is not above 0.5.

Consider C11A C34G G67A, for which the yeast fitness was not above 0.5.

In the case of C11A A14G U19G A43C U53A C62A C66U, the yeast fitness was not above 0.5.

On to C11A C30G C34G, for which the yeast fitness came out at 0.579.

C11A C34A G52C: the yeast fitness came to 0.541.

With C11A C31G A69U, the yeast fitness is not above 0.5.

Take C11A A42C C46G C60A: the yeast fitness was not above 0.5.

On to C11A A15U A20C C34G C66U, for which the yeast fitness was not above 0.5.

With C11A C29A A37U, the yeast fitness was not above 0.5.

As to C11A C27U C31A, the yeast fitness is not above 0.5.

For C11A A36G C49G C60U G68A, the yeast fitness was not above 0.5.

Take C11A C27G A70C: the yeast fitness is not above 0.5.

Turning to C11A C22G C29U U32C, the yeast fitness was 0.706.

As to C11A C46U A57C C66A, the yeast fitness is not above 0.5.

In the case of C11A C24U C34U G58C C62G G67A, the yeast fitness came to 0.544.

C11A C31U G41C A43C C60G: the yeast fitness was not above 0.5.

On to C11A A20G C46U G50C C60A A70C, for which the yeast fitness is 0.632.

In the case of C11A C27G C31U G68A, the yeast fitness is not above 0.5.

With C11A C24U C31U, the yeast fitness came to 0.547.

With C11A A20C A21G U47C G56C U64C G68C, the yeast fitness was not above 0.5.

For C11A A21C A43G C60U C62U A70C, the yeast fitness is not above 0.5.

Turning to C11A A14C C34A A70U, the yeast fitness was not above 0.5.

Regarding C11A C22U U54C, the yeast fitness is not above 0.5.

As for C11A A21G C55G C62A, the yeast fitness was not above 0.5.

As to C11A A21C A42C C61U, the yeast fitness was not above 0.5.

Regarding C11A A42G A43G C61A, the yeast fitness is not above 0.5.

Consider C11A C46U, for which the yeast fitness worked out at 0.712.

On to C11A C33A G68A, for which the yeast fitness came out at 0.557.

Take C11A C22G C29G U53A C55G: the yeast fitness is not above 0.5.

On to C11A A21C C31A C46G, for which the yeast fitness was not above 0.5.

Turning to C11A C22U G39C U47A, the yeast fitness is not above 0.5.

On to C11A A42G A43U C46U, for which the yeast fitness worked out at 0.532.

Consider C11A A57U, for which the yeast fitness was not above 0.5.

On to C11A A57C, for which the yeast fitness was found to be 0.675.

With C11A A36G A69C, the yeast fitness was determined as 0.562.

As to C11A A37C A45G, the yeast fitness is not above 0.5.

Take C11A C31U A37C C66U: the yeast fitness is not above 0.5.

On to C11A A42U A69U, for which the yeast fitness was not above 0.5.

On to C11A A43G U54C A65C, for which the yeast fitness is not above 0.5.

As for C11A C30U C33G A40G, the yeast fitness was not above 0.5.

In the case of C11A C24G C30U C31U C61U G67C, the yeast fitness was not above 0.5.

Take C11A C31A G44C: the yeast fitness was not above 0.5.

In the case of C11A C22A C29G A69G, the yeast fitness was 0.576.

On to C11A A20U U47C C60G, for which the yeast fitness is not above 0.5.

Regarding C11A C29G C66U, the yeast fitness came to 0.525.

As to C11A A42C G58A, the yeast fitness came to 0.742.

For C11A A15C C34A C66A, the yeast fitness is not above 0.5.

As for C11A C22A C29G, the yeast fitness came out at 0.545.

As for C11A C34G, the yeast fitness was not above 0.5.

In the case of C11A A20U C22U G67C, the yeast fitness is not above 0.5.

For G10U G17A C24A C66G, the yeast fitness is 0.595.

As to C11A A20G G39A G51A U53A C66U, the yeast fitness was not above 0.5.

As to C11A A21C U28A C55U C62U G67C, the yeast fitness was not above 0.5.

For the variant C11A A43U C49U, the yeast fitness was 0.548.

Turning to C11A C22G A45C G50A, the yeast fitness came out at 0.741.

With C11A A14G U19G A43C U53A, the yeast fitness was not above 0.5.

C11A A14C: the yeast fitness amounted to 0.683.

As for C11A C22U U26G A40U G48C, the yeast fitness was found to be 0.537.

Regarding C11A C27G U35A A43U U54C, the yeast fitness was 0.556.

As for C11A C24U U32A U35C, the yeast fitness came out at 0.566.

C11A C27U G44U: the yeast fitness is not above 0.5.

As to C11A A15G C22G C61U G68A, the yeast fitness was not above 0.5.

Consider C11A C22G C29G C61U C62A A70G, for which the yeast fitness was not above 0.5.

With C11A C31A G44C C60A, the yeast fitness is not above 0.5.

For the variant C11A C30G A45U C60A C62U, the yeast fitness was not above 0.5.

Turning to C11A C31U U53A A65U, the yeast fitness is not above 0.5.

On to C11A A14G A20U C22G C24U G48C G52A, for which the yeast fitness was 0.57.

For C11A A70G, the yeast fitness is 0.774.

For the variant C11A A70C, the yeast fitness amounted to 0.593.

As for C11A A21U C55U, the yeast fitness stood at 0.788.

As for C11A C49A, the yeast fitness is not above 0.5.

For C11A A40G C49G C62G, the yeast fitness was determined as 0.794.

On to C11A A15G C33U A37G, for which the yeast fitness is not above 0.5.

For C11A C27U U28C A57C C62A, the yeast fitness came out at 0.716.

Regarding C11A A21G, the yeast fitness stood at 0.774.

For the variant C11A A21G A40G, the yeast fitness worked out at 0.571.

Take C11A A43U C62G A70U: the yeast fitness was not above 0.5.

Take C11A C29G C60U G67A A69U: the yeast fitness is not above 0.5.

Take G10U G17A C24A: the yeast fitness was found to be 0.643.

For the variant C11A, the yeast fitness worked out at 0.676.

With C11A A36G G56C, the yeast fitness is not above 0.5.

As for C11A A15G C22U C29A A43U A45G, the yeast fitness is not above 0.5.

As to C11A C49A C62A, the yeast fitness was not above 0.5.

Regarding C11A C33U C62U A69C, the yeast fitness is not above 0.5.

As for C11A C27G C31A G68A, the yeast fitness was not above 0.5.

Consider C11A C27G C31A, for which the yeast fitness was 0.543.

In the case of C11A A15U A21U A36C A37U C55U, the yeast fitness is not above 0.5.

In the case of C11A A20U C29U C33G, the yeast fitness is 0.578.

C11A A42G C49U A65C: the yeast fitness was not above 0.5.

Regarding C11A A15U U16C A21U A36C A37U, the yeast fitness is not above 0.5.

On to C11A A36G A43C A69U, for which the yeast fitness was not above 0.5.

With C11A A15G C22U C29A A43U A45G A57U, the yeast fitness is not above 0.5.

On to C11A A40G A43U U59G, for which the yeast fitness was not above 0.5.

In the case of C11A C27G U64A A65G G67U, the yeast fitness is not above 0.5.

Regarding C11A A14C C34A A36G, the yeast fitness is not above 0.5.

Turning to C11A A43U C66U, the yeast fitness was not above 0.5.

As to C11A A43G A65C, the yeast fitness was found to be 0.501.

C11A C27G C55U: the yeast fitness is not above 0.5.

As for C11A C27A C29A A42C U47A G52A U59C, the yeast fitness is 0.503.

Take C11A C31A G44C A65C: the yeast fitness is not above 0.5.

In the case of C11A C55U G63A, the yeast fitness was not above 0.5.

As for C11A C24U C34A A37U, the yeast fitness was not above 0.5.

Consider C11A A14G A43C A57G U59C G63A A70G, for which the yeast fitness was not above 0.5.

C11A C29A U35A A65G: the yeast fitness was not above 0.5.

With C11A C24G, the yeast fitness was 0.52.

In the case of C11A A21G C34G G38C C62G A69C, the yeast fitness was not above 0.5.

On to C11A C24U C27A C62G, for which the yeast fitness is not above 0.5.

With C11A A15U, the yeast fitness came out at 0.658.

For C11A A15G, the yeast fitness turned out to be 0.711.

On to C11A A21G C62G C66U, for which the yeast fitness is not above 0.5.

For C11A A42C G51A, the yeast fitness was 0.73.

As for C11A A20U G38A A45C, the yeast fitness is not above 0.5.

For C11A C24G C30G, the yeast fitness turned out to be 0.599.

For the variant G10U G17A G25C C29A G52A, the yeast fitness is not above 0.5.

For C11A A40G C66U, the yeast fitness is not above 0.5.

On to C11A A14G C31G C34G C61U, for which the yeast fitness is not above 0.5.

Turning to C11A A14G G25C C29G, the yeast fitness is not above 0.5.

Turning to C11A C34A A40G G44C A70U, the yeast fitness was not above 0.5.

As for C11A A15C C24G C34A, the yeast fitness is not above 0.5.

Turning to C11A C55A, the yeast fitness is not above 0.5.

With C11A C55U, the yeast fitness was found to be 0.514.

Turning to C11A C31U A37C G51C C55G, the yeast fitness is not above 0.5.

Regarding C11A C49U G68A, the yeast fitness is not above 0.5.

Regarding C11A C27G C34A A42C U54C C60A C62G A70U, the yeast fitness was determined as 0.624.

For the variant C11A A14G A43C A57G U59C A70G, the yeast fitness came to 0.542.

As for C11A A45U G50U U54C U64A, the yeast fitness was not above 0.5.

For C11A A43G G50C G56C, the yeast fitness was not above 0.5.

As to C11A C24U G48A, the yeast fitness is not above 0.5.

As for C11A A21G C31G A36U A65U, the yeast fitness was not above 0.5.

Regarding C11A C24G U47G, the yeast fitness is not above 0.5.

C11A C22U C55A: the yeast fitness was not above 0.5.

C11A C24U G67C A70G: the yeast fitness is not above 0.5.

Take C11A A42G C61A: the yeast fitness was 0.618.

In the case of C11A C27G G50A U64G, the yeast fitness was not above 0.5.

For C11A C31G A42U C62A C66U A69U, the yeast fitness was not above 0.5.

As for C11A C29U C33U U54C, the yeast fitness is not above 0.5.

With C11A C29A, the yeast fitness was not above 0.5.

As for C11A C55A C66A, the yeast fitness was not above 0.5.

Regarding C11A A42G, the yeast fitness came out at 0.631.

As to C11A A21G C22G A37G, the yeast fitness is not above 0.5.

On to C11A A21U U54G A65C, for which the yeast fitness is not above 0.5.

Take C11A A43G G58C C62U: the yeast fitness was not above 0.5.

On to C11A A45C U53C, for which the yeast fitness worked out at 0.645.

C11A C22A: the yeast fitness stood at 0.626.

As to C11A A15G A40G, the yeast fitness turned out to be 0.824.

Regarding C11A A15G A40G C49U C60A C61A, the yeast fitness was not above 0.5.

As to C11A A36C A42G C49A, the yeast fitness was not above 0.5.

Consider C11A C34U U53C A69C, for which the yeast fitness was not above 0.5.

Turning to C11A A21C U53A C62U, the yeast fitness was not above 0.5.

The record behind these values is the RNAGym collection of RNA variant scans (doi:10.1126/science.aae0568).
